Assay results: ChEMBL document CHEMBL4689842, “EUbOPEN Chemogenomics Library wave 1” (2021)
“And” between values parts separate entries of the source, which are not always exact repeats. Equal entries are not always repeated.

Test system: Fibroblast
Experiment: Multiplex assay against human fibroblast
Format: toxicity, cell-based
Method in brief: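 Live cells carried four stains from seeding: Hoechst33342, BioTracker Green Microtubule Cytoskeleton Dye, MitoTracker Red and Annexin V Alexa Fluor 680. They were imaged on a CQ1 microscope at 37°C and 5% CO2 after compound addition. Using CellPathfinder machine-learning gating, cells were split into Hoechst high-intensity objects or normal cells, normal cells into healthy, pyknosed or fragmented nuclei, and pyknosed cells into mitotic or apoptotic; tubulin, mitochondrial-mass and membrane-permeability phenotypes are per cents of healthy-nucleus cells.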

[1] = 12 h, 1 µM, compound concentration 1 uM, replicate 1
[2] = 12 h, 1 µM, compound concentration 1 uM, replicate 2
[3] = 24 h, 1 µM, compound concentration 1 uM, replicate 1
[4] = 24 h, 1 µM, compound concentration 1 uM, replicate 2
[5] = 12 h, 10 µM, compound concentration 10 uM, replicate 1
[6] = 12 h, 10 µM, compound concentration 10 uM, replicate 2
[7] = 24 h, 10 µM, compound concentration 10 uM, replicate 1
[8] = 24 h, 10 µM, compound concentration 10 uM, replicate 2
[9] = 48 h, 1 µM, compound concentration 1 uM, replicate 1
[10] = 48 h, 1 µM, compound concentration 1 uM, replicate 2
[11] = 48 h, 10 µM, compound concentration 10 uM, replicate 1
[12] = 48 h, 10 µM, compound concentration 10 uM, replicate 2

Structure (SMILES): C[C@H]1Oc2cc(cnc2N)-c2c(nn(C)c2C#N)CN(C)C(=O)c2ccc(F)cc21 [LORLATINIB]
- Population Apoptotic (%) [1]: 60% and 68%
- Population Fragmented Nuclei (%) [1]: 26% and 17%
- Population Healthy Nuclei (%) [1]: 55% and 68%
- Population Hoechst High Intensity Objects (%) [1]: 19% and 8%
- Population Membrane Permeable-Phenotype (%) [1]: 20% and 11%
- Population Mitochondria Different-Phenotype (%) [1]: 7% and 4%
- Population Mitotic Cells (%) [1]: 40% and 31%
- Population Normal (%) [1]: 80% and 91%
- Population Pyknosed Nuclei (%) [1]: 17% and 14%
- Total Cell Count [1]: 210 and 172
- Population Apoptotic (%) [2]: 42% and 64%
- Population Fragmented Nuclei (%) [2]: 63% and 54%
- Population Healthy Nuclei (%) [2]: 25% and 15%
- Population Hoechst High Intensity Objects (%) [2]: 34% and 31%
- Population Membrane Permeable-Phenotype (%) [2]: 33% and 28%
- Population Mitotic Cells (%) [2]: 57% and 35%
- Population Normal (%) [2]: 65% and 68%
- Population Pyknosed Nuclei (%) [2]: 11% and 30%
- Population Tubulin-Different-Phenotype (%) [2]: 40% and 57%
- Total Cell Count [2]: 91 and 67
- Population Apoptotic (%) [3]: 55% and 64%
- Population Fragmented Nuclei (%) [3]: 22% and 24%
- Population Healthy Nuclei (%) [3]: 56% and 66%
- Population Hoechst High Intensity Objects (%) [3]: 14% and 12%
- Population Membrane Permeable-Phenotype (%) [3]: 15% and 6%
- Population Mitotic Cells (%) [3]: 44% and 35%
- Population Normal (%) [3]: 85% and 87%
- Population Pyknosed Nuclei (%) [3]: 21%
- Total Cell Count [3]: 201 and 190
- Population Apoptotic (%) [4]: 57% and 40%
- Population Fragmented Nuclei (%) [4]: 55% and 65%
- Population Hoechst High Intensity Objects (%) [4]: 36% and 33%
- Population Membrane Permeable-Phenotype (%) [4]: 33% and 20%
- Population Mitochondria Different-Phenotype (%) [4]: 0% and 13%
- Population Mitotic Cells (%) [4]: 42% and 60%
- Population Normal (%) [4]: 63% and 66%
- Population Tubulin-Different-Phenotype (%) [4]: 33% and 26%
- Total Cell Count [4]: 60 and 87

Structure (SMILES): O=C1NC(=O)C(c2cnc3ccccn23)=C1c1cn2c3c(cc(F)cc13)CN(C(=O)N1CCCCC1)CC2 [LY-2090314]
- Population Apoptotic (%) [1]: 60%
- Population Fragmented Nuclei (%) [1]: 16%
- Population Healthy Nuclei (%) [1]: 32%
- Population Hoechst High Intensity Objects (%) [1]: 11%
- Population Membrane Permeable-Phenotype (%) [1]: 29%
- Population Mitochondria Different-Phenotype (%) [1]: 22%
- Population Mitotic Cells (%) [1]: 40%
- Population Normal (%) [1]: 88%
- Population Pyknosed Nuclei (%) [1]: 51%
- Population Tubulin-Different-Phenotype (%) [1]: 89%
- Total Cell Count [1]: 166
- Population Apoptotic (%) [2]: 80%
- Population Fragmented Nuclei (%) [2]: 3%
- Population Healthy Nuclei (%) [2]: 87%
- Population Hoechst High Intensity Objects (%) [2]: 12%
- Population Membrane Permeable-Phenotype (%) [2]: 6%
- Population Mitochondria Different-Phenotype (%) [2]: 16%
- Population Mitotic Cells (%) [2]: 20%
- Population Normal (%) [2]: 87%
- Population Pyknosed Nuclei (%) [2]: 9%
- Population Tubulin-Different-Phenotype (%) [2]: 22%
- Total Cell Count [2]: 85
- Population Apoptotic (%) [5]: 61%
- Population Fragmented Nuclei (%) [5]: 23%
- Population Healthy Nuclei (%) [5]: 31%
- Population Hoechst High Intensity Objects (%) [5]: 6%
- Population Membrane Permeable-Phenotype (%) [5]: 50%
- Population Mitochondria Different-Phenotype (%) [5]: 26%
- Population Mitotic Cells (%) [5]: 38%
- Population Normal (%) [5]: 93%
- Population Pyknosed Nuclei (%) [5]: 44%
- Population Tubulin-Different-Phenotype (%) [5]: 86%
- Total Cell Count [5]: 101
- Population Apoptotic (%) [6]: 100%
- Population Fragmented Nuclei (%) [6]: 9%
- Population Healthy Nuclei (%) [6]: 74%
- Population Hoechst High Intensity Objects (%) [6]: 10%
- Population Membrane Permeable-Phenotype (%) [6]: 40%
- Population Mitochondria Different-Phenotype (%) [6]: 96%
- Population Mitotic Cells (%) [6]: 0%
- Population Normal (%) [6]: 89%
- Population Pyknosed Nuclei (%) [6]: 16%
- Population Tubulin-Different-Phenotype (%) [6]: 96%
- Total Cell Count [6]: 63
- Population Apoptotic (%) [3]: 64%
- Population Fragmented Nuclei (%) [3]: 25%
- Population Healthy Nuclei (%) [3]: 36%
- Population Hoechst High Intensity Objects (%) [3]: 7%
- Population Membrane Permeable-Phenotype (%) [3]: 26%
- Population Mitochondria Different-Phenotype (%) [3]: 17%
- Population Mitotic Cells (%) [3]: 35%
- Population Normal (%) [3]: 92%
- Population Pyknosed Nuclei (%) [3]: 38%
- Population Tubulin-Different-Phenotype (%) [3]: 86%
- Total Cell Count [3]: 156
- Population Apoptotic (%) [4]: 80%
- Population Fragmented Nuclei (%) [4]: 4%
- Population Healthy Nuclei (%) [4]: 87%
- Population Hoechst High Intensity Objects (%) [4]: 13%
- Population Membrane Permeable-Phenotype (%) [4]: 7%
- Population Mitochondria Different-Phenotype (%) [4]: 22%
- Population Mitotic Cells (%) [4]: 20%
- Population Normal (%) [4]: 86%
- Population Pyknosed Nuclei (%) [4]: 8%
- Population Tubulin-Different-Phenotype (%) [4]: 18%
- Total Cell Count [4]: 82
- Population Apoptotic (%) [7]: 70%
- Population Fragmented Nuclei (%) [7]: 24%
- Population Healthy Nuclei (%) [7]: 34%
- Population Hoechst High Intensity Objects (%) [7]: 11%
- Population Membrane Permeable-Phenotype (%) [7]: 41%
- Population Mitochondria Different-Phenotype (%) [7]: 58%
- Population Mitotic Cells (%) [7]: 29%
- Population Normal (%) [7]: 88%
- Population Pyknosed Nuclei (%) [7]: 41%
- Population Tubulin-Different-Phenotype (%) [7]: 87%
- Total Cell Count [7]: 102
- Population Apoptotic (%) [8]: 81%
- Population Fragmented Nuclei (%) [8]: 11%
- Population Healthy Nuclei (%) [8]: 64%
- Population Hoechst High Intensity Objects (%) [8]: 4%
- Population Membrane Permeable-Phenotype (%) [8]: 37%
- Population Mitochondria Different-Phenotype (%) [8]: 96%
- Population Mitotic Cells (%) [8]: 18%
- Population Normal (%) [8]: 95%
- Population Pyknosed Nuclei (%) [8]: 24%
- Population Tubulin-Different-Phenotype (%) [8]: 96%
- Total Cell Count [8]: 72
- Population Apoptotic (%) [9]: 79%
- Population Fragmented Nuclei (%) [9]: 36%
- Population Healthy Nuclei (%) [9]: 22%
- Population Hoechst High Intensity Objects (%) [9]: 6%
- Population Membrane Permeable-Phenotype (%) [9]: 14%
- Population Mitochondria Different-Phenotype (%) [9]: 25%
- Population Mitotic Cells (%) [9]: 20%
- Population Normal (%) [9]: 93%
- Population Pyknosed Nuclei (%) [9]: 41%
- Population Tubulin-Different-Phenotype (%) [9]: 85%
- Total Cell Count [9]: 127
- Population Apoptotic (%) [10]: 75%
- Population Fragmented Nuclei (%) [10]: 55%
- Population Healthy Nuclei (%) [10]: 29%
- Population Hoechst High Intensity Objects (%) [10]: 8%
- Population Membrane Permeable-Phenotype (%) [10]: 26%
- Population Mitochondria Different-Phenotype (%) [10]: 26%
- Population Mitotic Cells (%) [10]: 25%
- Population Normal (%) [10]: 91%
- Population Pyknosed Nuclei (%) [10]: 15%
- Population Tubulin-Different-Phenotype (%) [10]: 69%
- Total Cell Count [10]: 86
- Population Apoptotic (%) [11]: 73%
- Population Fragmented Nuclei (%) [11]: 28%
- Population Healthy Nuclei (%) [11]: 25%
- Population Hoechst High Intensity Objects (%) [11]: 15%
- Population Membrane Permeable-Phenotype (%) [11]: 28%
- Population Mitochondria Different-Phenotype (%) [11]: 57%
- Population Mitotic Cells (%) [11]: 26%
- Population Normal (%) [11]: 84%
- Population Pyknosed Nuclei (%) [11]: 46%
- Population Tubulin-Different-Phenotype (%) [11]: 71%
- Total Cell Count [11]: 97
- Population Apoptotic (%) [12]: 93%
- Population Fragmented Nuclei (%) [12]: 10%
- Population Healthy Nuclei (%) [12]: 61%
- Population Hoechst High Intensity Objects (%) [12]: 16%
- Population Membrane Permeable-Phenotype (%) [12]: 5%
- Population Mitochondria Different-Phenotype (%) [12]: 85%
- Population Mitotic Cells (%) [12]: 6%
- Population Normal (%) [12]: 83%
- Population Pyknosed Nuclei (%) [12]: 27%
- Population Tubulin-Different-Phenotype (%) [12]: 85%
- Total Cell Count [12]: 66
